From PubChem
OX1R antag-1: antagonists of human orexin 1 receptor; 330,000 compounds, 0.43% hits; inhibition, % at 5 µM; CHO/OX1R cells, Fluo-8 calcium fluorescence, orexin A; O43613;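 active = inhibition above its plate's threshold, mean inhibition of all tested compounds on the plate plus 3 SD, cut at about 37% in these data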;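 also: 0% = orexin A challenge wells and 100% = SB-334867-A antagonist wells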
Target sequence (O43613 whole entry, looked up): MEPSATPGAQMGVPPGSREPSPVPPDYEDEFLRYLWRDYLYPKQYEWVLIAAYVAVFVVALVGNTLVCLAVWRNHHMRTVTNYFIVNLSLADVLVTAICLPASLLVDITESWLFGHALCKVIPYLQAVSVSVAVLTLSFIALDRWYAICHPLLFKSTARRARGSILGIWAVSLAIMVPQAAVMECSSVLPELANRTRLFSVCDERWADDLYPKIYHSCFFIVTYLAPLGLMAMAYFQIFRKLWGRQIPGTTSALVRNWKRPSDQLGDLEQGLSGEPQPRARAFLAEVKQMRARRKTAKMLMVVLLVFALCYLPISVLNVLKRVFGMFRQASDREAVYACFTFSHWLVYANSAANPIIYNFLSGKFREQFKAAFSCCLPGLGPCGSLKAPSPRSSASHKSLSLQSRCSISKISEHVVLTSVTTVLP
GPR7 antagonist: blocks human GPR7 receptor signaling. 290,000 compounds, 1.1% hits. GPR7-expressing cells, fluorescence antagonist assay. inhibition, % at 4.4 µM. P48145; in the data active = inhibition above about 16%, passing the limit was not always enough;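 also: cells stimulated with the agonist NPW; 0% = agonist with vehicle and 100% = vehicle without agonist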
OX1R antag-2: blocks the human orexin 1 receptor; OX1R-expressing cells, FRET antagonist read-out; inhibition, % at 6.6 µM; 330,000 compounds, 1.8% hits; AID 485270; in the data active = inhibition mostly above about 38%, no sharp cut-off; inactive = mostly below about 40%;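 also: 0% = agonist challenge alone and 100% = reference antagonist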
TAAR1 ag: human TAAR1 agonism; AID 624467; 360,000 compounds, 0.99% hits; CHO RD-HGA16 TAAR1, Fluo-8 calcium fluorescence; vehicle wells 0%, saturating PEA agonist 100%; Q96RJ0; activation, % at 3 µM;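 active = activation above the mean activation of all test compounds in the run plus 3 SD, cut at about 38% in these data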
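Test system: RD-HGA16 (CHO) cells co-expressing Gα16 and hTAAR1; dosing: one-point dosing at 3 µM (nominal); timing: 17-24 h seeding, 75 min 37 °C dye, 30 min RT; signal: kinetic Fluo-8 calcium fluorescence; read-out basis: % activation relative to PEA EC100 response; controls: DMSO and PEA EC100; replicates: n 1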
TAAR1 antagonist: human TAAR1 antagonism | CHO RD-HGA16 TAAR1, Fluo-8 calcium fluorescence, antagonist | inhibition, % at 3 µM | 360,000 compounds, 1.5% hits;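 active = inhibition above a per-plate cutoff, the mean inhibition of test compounds on that plate plus 3 SD, cut at about 49% in these data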;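 also: 0% = DMSO plus EC80 beta-PEA response and 100% = DMSO alone without agonist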
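Test system – hTAAR1-expressing CHO RD-HGA16 cells, Gα16-coupled · Also added – β-PEA at EC80 concentration, post-compound challenge · Compound – 3 µM, single point · Incubation – dye loading 75 min at 37 °C, then 30 min room temperature · Measured by – Fluo-8 intracellular calcium dye fluorescence, real-time kinetic reads · Benchmarks – vehicle and agonist controls · Replicates – singlicate, one well per test compound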
CHO parental Ca: signal in parental CHO cells, OX1R antagonist counter-screen; parental CHO-K1, ATP-induced calcium, Fluo-8 fluorescence; 330,000 compounds, 0.63% hits; inhibition, % at 5.6 µM;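 active = inhibition above that plate's mean sample inhibition plus 3 SD, cut at about 26% in these data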;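 also: 0% = ATP-challenged DMSO wells and 100% = DMSO wells without ATP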
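Material: Parental CHO cells | Reagent: ATP | Compound dosing: Single nominal dose of 5.6 µM per compound | Detection: Intracellular calcium via Fluo-8 no-wash fluorescent dye | Read-out: % inhibition of ATP-induced calcium mobilization | Benchmarks: Low control ATP plus DMSO, high control DMSO only | Replicates: Singlicate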
OX1R HTRF confirm: OX1R (human) antagonism, HTRF confirmed. inhibition, % at 6.6 µM. shares compounds with OX1R antag-2. OX1R-expressing cells, HTRF antagonist assay. 1,800 compounds, 49% hits; in the data active = inhibition above about 55%;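 also: CHO cells expressing OX1R stimulated with orexin A at about EC80; 0% = agonist challenge alone and 100% = reference antagonist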
CHO-K1 HTRF: signal in parental CHO-K1 cells, OX1R antagonist counter-screen. shares compounds with OX1R antag-2. HTRF counterscreen. inhibition, % at 6.6 µM. 1,800 compounds, 48% hits. AID 493232; in the data active = inhibition above about 17%;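 also: 0% = agonist challenge with vehicle and 100% = vehicle alone without agonist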
* hit, by the source's call; x = not tested or not shown. In the library only some 4.5% were active in any assay of this set; here they are far more common.

SMILES | OX1R antag-1 | GPR7 antagonist | OX1R antag-2 | TAAR1 ag | TAAR1 antagonist | CHO parental Ca | OX1R HTRF confirm | CHO-K1 HTRF
O=c1/c(=C/c2ccc([N+](=O)[O-])cc2)sc2n1CCCN=2 | -9 | 13 | 169* | 6 | 8 | -3 | 61* | 84*
CCOC(=O)c1ccc([N+](=O)[O-])cc1NC(C)=O | 2 | -6 | 83* | -1 | -12 | -5 | 35 | 44*
CN(CCO)C1=NS(=O)(=O)c2cc([N+](=O)[O-])ccc21 | -10 | -8 | 95* | 8 | 9 | -9 | 66* | 94*
CCC(=O)NC(=S)Nc1ccc(NC(=O)COc2ccc(Cl)c(C)c2)cc1 | -24 | -6 | 19 | 2 | 3 | -3 | x | x
COc1ccc(S(=O)(=O)N2CCC(C(=O)N[C@H](C(=O)NC3CCCC3)C(C)C)CC2)cc1 | -18 | -8 | 4 | 4 | -14 | 0 | x | x
CCCCOc1ccc(-c2nnc(-c3cc[n+](C)cc3)o2)cc1 | -4 | -6 | 102* | 3 | -12 | -6 | 88* | 74*
O=C(CC1Nc2ccccc2NC1=O)NCC1COc2ccccc2O1 (stereo not drawn) | 23 | 10 | 79* | x | x | -16 | 65* | -1
Nc1[nH]c(C(=O)c2ccccc2)c(-c2ccc3ccccc3c2)c1C(=O)NCc1ccc(F)cc1 | x | x | x | 5 | -32 | x | x | x
Brc1cc2ccccc2[n+](Cc2ccccc2)c1 | -3 | x | 102* | 8 | 1 | -15 | 52 | 62*
Cc1cccc2c3nc4ccccc4nc3n(C)c12 | 24 | -5 | 81* | 0 | -1 | -12 | 92* | 15
CCn1c(C)c(C(=O)O)c2cc(OC)c3ccccc3c21 | -29 | 2 | 99* | -2 | -1 | -12 | 89* | 5
CCOC1=C2[C@@H](CN(S(=O)(=O)c3ccc(C)cc3)[C@H]2c2cccc3ccccc23)[C@H]2C(=O)N(c3ccccc3)C(=O)[C@H]2C1 | x | x | x | 1 | 5 | x | x | x
O=C(NCCCN1CCOCC1)c1sc2cc([N+](=O)[O-])ccc2c1Cl | -11 | -2 | 93* | x | x | -9 | 39 | 56*
COc1cccc(NC(=O)Cn2nnc(C(=O)Nc3cc(Cl)ccc3OC)c2N)c1 | -4 | -2 | 10 | 2 | -5 | 4 | x | x
N#CC1=C(N)N2C(=C(C#N)C1c1cccc(Br)c1)Nc1ccccc12 (stereo not drawn) | -5 | -7 | 32 | 13 | 31 | -16 | x | x
CCCC(=O)OCCNc1cc(Sc2nccn2C)c2nonc2c1[N+](=O)[O-] | 25 | -1 | 91* | 0 | 7 | 29 | 72* | 60*
CCOC(=O)C[n+]1c(C)sc2ccc(OC)cc21 | -32 | 9 | 13 | x | x | -3 | x | x
Cc1ccccc1N=C1c2cc([N+](=O)[O-])ccc2-c2ncccc21 | -9 | 5 | 160* | 10 | -2 | -9 | 36 | 42*
Nc1[nH]c(C(=O)c2ccccc2)c(-c2ccc(Cl)cc2)c1C(=O)c1c[nH]c2cc(F)ccc12 | x | x | x | 3 | -14 | x | x | x
N#Cc1ncc(-c2ccc3c(c2)OCCOCCOCCOCCOCCO3)nc1C#N | -12 | -3 | 109* | 4 | -10 | -11 | 32 | 4
Cc1cccc(-n2c(Cc3cc(=O)[nH]c(=O)[nH]3)nnc2SCC(=O)N2CCc3ccccc32)c1 | -5 | -2 | 28 | 2 | -22 | 5 | x | x
COc1ccc(Nc2ccc(N3C(=O)CCCC3=O)cc2[N+](=O)[O-])cc1OC | -14 | -9 | 57 | 0 | -16 | -12 | x | x
CCOC(=O)N1CCN(S(=O)(=O)N2CCCC(C(=O)NCc3ccc(C)cc3)C2)CC1 (stereo not drawn) | x | x | x | -1 | -5 | x | x | x
